MrgX1 agonist = human MrgX1 receptor agonism, primary screen; Q96LB2; MrgX1-HEK293 cells, Fluo-4 calcium fluorescence, agonist mode; active compounds read high; B-score at 10 µM; actives 0.44% (n = 310,000); AID 588627;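 active means calcium response B-score plate-corrected fluorescence ratio at least 3 library SD, with starting fluorescence B-score inside 5 SD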
Target sequence (Q96LB2 whole entry, looked up): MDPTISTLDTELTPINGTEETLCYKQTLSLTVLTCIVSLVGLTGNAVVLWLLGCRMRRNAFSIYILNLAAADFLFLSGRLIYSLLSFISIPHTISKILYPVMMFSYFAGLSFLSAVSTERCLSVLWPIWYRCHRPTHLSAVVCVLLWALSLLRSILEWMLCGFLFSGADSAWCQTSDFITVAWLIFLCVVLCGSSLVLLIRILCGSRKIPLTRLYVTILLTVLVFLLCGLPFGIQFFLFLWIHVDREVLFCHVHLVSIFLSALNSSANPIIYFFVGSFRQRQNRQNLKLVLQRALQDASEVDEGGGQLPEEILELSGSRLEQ
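Material: MrgX1-expressing HEK293 cells; input: 15,000 cells per well; doses: test compound given as first of three sequential additions; schedule: overnight plating before 1 h dye loading; technique: Fluo-4 NW calcium-flux fluorescence, kinetic read; evaluation: baseline-normalised fluorescence change ratio, B-scored; control set: plate-wise positive and negative controls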
RGS4 act = RGS4 potentiation or activation. B-score at 10 µM. HEK293 M3R/inducible RGS4, carbachol calcium flux Fluo4; active compounds read low. actives 0.92% (n = 310,000);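 active means B-score of the integrated calcium signal more than 4 SD below the library mean, with starting fluorescence not abnormally high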;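 further: negative B-score means reduced calcium response which marks RGS4 activation or potentiation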
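Assay system: HEK293 FlpIn-TREx cells, stable M3R, doxycycline-inducible RGS4 / Probe or stimulus: carbachol, ECmax concentration / Times: overnight RGS4 induction, 30 min dye load 37 °C, 20 min compound RT / Signal: kinetic calcium fluorescence imaging with Fluo4-AM dye, 2 µM / Measure: Agonist-evoked peak-minus-minimum fluorescence over baseline, integrated ratio, B score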
MrgX1 antagonist = blocks BAM8-22 activation of human MrgX1 receptor. Q96LB2. MRGX1-HEK293 calcium flux, Fluo-4, BAM8-22 antagonism; active compounds read low. B-score at 10 µM. actives 1.3% (n = 310,000). AID 588676;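 active means calcium-response B-score plate-corrected more than 3 library SD below zero, starting fluorescence within 5 deviations, no agonist response on first addition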;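 further: peak minus trough fluorescence over baseline after final BAM8-22 challenge near maximal dose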
RGS4 block = inhibitors of human RGS4; B-score at 10 µM; HEK293 M3R/RGS4 inducible, Fluo-4 calcium flux; active compounds read high; triggered by carbachol at its EC20; P49798; actives 0.45% (n = 310,000); AID 463165;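 active means B-score, a plate-corrected calcium signal, over three deviations above library mean, with baseline fluorescence within five deviations of library mean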;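 further: RGS4 expression induced by doxycycline in cells with stable M3 receptor; B-score is computed from the integrated fluorescence ratio over baseline after carbachol; higher B-score means a larger calcium signal and so more RGS4 inhibition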
MrgX1 PAM = allosterically activates human MrgX1 receptor signaling. Q96LB2. MrgX1-HEK293, Fluo-4 calcium flux, FDSS; active compounds read high. B-score at 10 µM. actives 0.63% (n = 310,000). AID 588675;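 active means plate-corrected calcium response at least 3 library SD above typical, normal starting fluorescence, not activating the receptor alone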;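 further: compound read alongside a low EC10 to EC30 dose of BAM8-22 agonist; peak minus trough fluorescence over baseline measured at the second addition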
Of the large screens only hits and unclear results are named; the others gave an inactive call. The list is not random: actives were taken first. Their share in the collection is about 3.5%.

Cc1ccc(/C=C/C2=NN(Cc3ccccc3)C(=O)CC2)cc1	none
Cc1cc(C)c(NC(=O)COC(=O)C2CCN(c3ccc(C(F)(F)F)cn3)CC2)c(Cl)c1	none
O=C(Cc1ccc(Cl)cc1)Nc1ccccc1N1CCN(C(=O)c2ccccc2)CC1	RGS4 act -7.11
CCCOC(=O)c1c(-c2ccc(OC)cc2)oc2ccc(-c3ccc(OC)nc3)cc12	MrgX1 antagonist -8.26
COc1ccc(C2(c3ccc(OC)cc3)NC(=O)N(CC(=O)Nc3ccc(C(=O)N(C)C)cc3)C2=O)cc1	MrgX1 antagonist -6.4
COc1ccc(C(=O)/C=C2/C(=O)Nc3ccccc32)c(OC)c1	none
CN(NC(=O)c1ccc(Cl)cc1Cl)C1=NS(=O)(=O)c2ccccc21	MrgX1 antagonist -6.29
Cc1ccc(N2C(=O)CC(Sc3nc(C)cc(C)n3)C2=O)cc1 (configuration not stated)	none
CCCCc1cc(=O)oc2cc(OCC(=O)NCc3ccccn3)c(Cl)cc12	none
CC1CCN(CC(CS(=O)(=O)c2ccc([N+](=O)[O-])cc2)N2CCC(C)CC2)CC1 (configuration not stated)	MrgX1 antagonist -5.2
COc1cc(Cl)c(C)cc1NC(=O)c1cccc(OC)c1OC	none
CC1(C)CC(=O)c2c(O)cc(OCC(=O)N3CCN(c4ccccc4)CC3)cc2O1	none
CCCCSC(=S)N(C)C1CCS(=O)(=O)C1 (configuration not stated)	none
O=C(CSc1nnc(COc2ccc(Cl)cc2Cl)o1)Nc1ccccn1	none
O=C(CN1CCCCC1)N1c2ccccc2Oc2ccccc21	RGS4 act -7.5
COc1cc(/C=N/n2cnnc2)ccc1OS(=O)(=O)c1ccccc1[N+](=O)[O-]	MrgX1 antagonist -6.6
CSc1ccc(OC2CCN(Cc3ccccc3)CC2)cc1	RGS4 act -7.9
COc1ccc(OC)c(N(CC(=O)N2CCCC2)S(=O)(=O)c2ccc(C)cc2)c1	none
CC(C)c1ccccc1OCCCCCN1CCOCC1	RGS4 act -7.38
O=C(Nc1ccc(-c2noc(CCc3ccccc3)n2)cc1)c1cccnc1	none
N#C/C(=C(/O)COC(=O)Cc1c[nH]c2ccccc12)c1nc2ccccc2[nH]1	MrgX1 antagonist -4.9
COCCNC(=O)Cn1nc(-c2ccc(Cl)cc2)c2ccccc2c1=O	none
O=C(CNC(=O)OCc1ccccc1)Oc1ccc2ccc(=O)oc2c1	none
CN(CCOc1ccccc1)CC(=O)Nc1ccc(Cl)cc1[N+](=O)[O-]	MrgX1 PAM 13
Cc1c(CCC(=O)N2CCC[C@H]2C(=O)O)c(=O)oc2c(C)c3oc4c(c3cc12)CCCC4	MrgX1 PAM 7.2
Cc1cc2n(c1)CCn1c(C)ccc1-2	MrgX1 antagonist -4.6
Cc1nn(C)c(Oc2cccc(C(F)(F)F)c2)c1C=O	MrgX1 antagonist -5.9
Cc1ccc(-n2sc3ccccc3c2=O)cc1S(=O)(=O)N1CCCCC1	none
CCN(CC)CCOC(=O)c1ccc(NC(=O)c2ccc(Cl)c(S(=O)(=O)N3CCCCCC3)c2)cc1	MrgX1 antagonist -6.8
Cc1ccc(S(=O)(=O)NNC(=O)NC23CC4CC(CC(C4)C2)C3)cc1	MrgX1 agonist 28.1
O=C(CSc1nnc(CCc2ccccc2)n1-c1ccc(Cl)cc1)NCc1ccccc1	MrgX1 antagonist -4.8
CCc1cccc(NS(=O)(=O)c2c(C)nc3scc(C)n3c2=O)c1	none
C#CCOCCOCCOCCNc1nc(N2CCN(C(=O)[C@H](C)n3cc(CCCN=C(N)N)nn3)CC2)nc(N2CCN(C(=O)[C@H](C)n3cc(CCCN=C(N)N)nn3)CC2)n1	MrgX1 PAM 8.39
O=C(NCc1cccs1)C1CCC(=O)N1C1CCCCC1 (configuration not stated)	none
O=C(O)CCC1c2cc3c4cc2OC2Oc5cc6c(cc51)C(CCC(=O)O)c1cc5c7cc1OC(O6)c1cc6cc(c1)Oc1cc(cc(C(=O)O)c1)Oc1cc8cc(c1)C(Oc1cc(c(cc1C5CCC(=O)O)C3CCC(=O)O)OC(O4)c1cc(cc(c1)Oc1cc(cc(C(=O)O)c1)O8)Oc1cc(cc(C(=O)O)c1)Oc1cc(cc2c1)Oc1cc(cc(C(=O)O)c1)O6)O7 (configuration not stated)	MrgX1 agonist 29.3
Cc1ncc(CO)c2c1Oc1nc(-c3ccccc3)nc(SCC(=O)N(C)c3ccccc3)c1C2	RGS4 act -8.1, MrgX1 PAM 10
CCOc1ccc(N(CC(=O)NC(C(C)C)C(C)C)S(=O)(=O)c2ccc(OC)c(OC)c2)cc1	none
O=C1S/C(=C\c2ccc(N3CCOCC3)o2)C(=O)N1c1ccccc1	RGS4 act -7.6
Cc1ccc2c(c1)c(C1=c3ccccc3=NC1=O)c(O)n2C	none
Cc1ccc(OCCCCNC2CCCCC2)c(C)c1	none
O=C(CNC(=O)c1ccc([N+](=O)[O-])cc1)c1ccccc1	none
CON(C)c1nc(C2CCCCC2)c2cc(C)ccc2n1	none

Bioassay records from PubChem BioAssay.
